Measurements from different studies.
Target: Serine/threonine-protein kinase N2 (PKN2, Homo sapiens, UniProt Q16513)

| Compound | observed | method | concentration | remaining binding [%] |
| --- | --- | --- | --- | --- |
| O=C(NCCCN1CCOCC1)c1ccc(Nc2ncc(Cl)c(-c3ccc(Cl)s3)n2)cc1 | binding | competition with immobilised ligand | 1 µM | 36 |
| C[C@@H]1CCN(c2nccc(-c3cnn4ncccc34)n2)C1 | binding | – | 1 µM | 71 |
| Cc1cnc(Nc2ccc(C(=O)N3CCC(N4CCCC4)CC3)cc2)nc1-c1cc2ccccc2s1 | binding | competition with immobilised ligand | 1 µM | 21 |
| C[C@@H]1CN(c2cc(-c3n[nH]c4ccc(OC5(C)CC5)cc34)ncn2)C[C@H](C)O1 | cell-free assay | competition with immobilised ligand | 0.1 µM | 89 |
| COc1ccnn2ncc(-c3ccnc(N(C)C)n3)c12 | binding | – | 1 µM | 87 |
| O=C1NC(c2ccccn2)Sc2ccccc21 (stereo not shown) | cell-free assay | competition with immobilised ligand | 1 µM | 100 |
| c1cncc(-c2cccc(Nc3nccc(NC4CCCCC4)n3)c2)c1 | binding | competition with immobilised ligand | 10 µM | 43 |
| CN(C)c1nccc(-c2cnn3ncccc23)n1 | binding | – | 1 µM | 100 |
| O=C(NCCCC1CCCCC1)c1ccc(CNC(=O)c2cnn(-c3ccccc3)c2C(F)(F)F)cc1 | cell-free assay | competition with immobilised ligand | 0.1 µM | 100 |
| Nc1ncc2c(n1)-c1c([nH]c3ccc(C#CC4CC4)cc13)CCCC2 | binding | competition with immobilised ligand | 1 µM | 72 |
| C=CC(=O)N1CCC(C(=O)NCC(=O)N2CCN(c3nc(-c4cnc(N)nc4C(F)F)nc(N4CCOCC4)n3)CC2)CC1 | binding | competition with immobilised ligand | 1 µM | 84 |
| O=C(NCC1CCOCC1)c1n[nH]cc1NC(=O)c1c(F)cccc1F | binding | competition with immobilised ligand | 1 µM | 89 |
| COc1cnc(Nc2cccc(S(N)(=O)=O)c2)nc1N1CCN(c2ccccc2)C(=O)C1 | binding | competition with immobilised ligand | 1 µM | 100 |
| CN(C)c1ncc(F)c(-c2cnn3ncccc23)n1 | binding | – | 1 µM | 100 |
| COc1cnc(Nc2cccc(S(N)(=O)=O)c2)nc1N1CCN(c2ccccc2)CC1 | binding | competition with immobilised ligand | 1 µM | 100 |
| CN([C@@H]1CCc2c(CC(=O)O)c3cc(S(C)(=O)=O)ccc3n2C1)S(=O)(=O)c1ccc(F)cc1 | cell-free assay | competition with immobilised ligand | 1 µM | 100 |
| Cc1cnn2ncc(-c3ccnc(N(C)C)n3)c2c1 | binding | – | 1 µM | 94 |
| COc1cccc(CNC(=O)c2nc3scc(COCc4ccc(C(=O)O)cc4)c3c(=O)[nH]2)c1 | cell-free assay | competition with immobilised ligand | 1 µM | 98 |
| O=C(c1ccc(Nc2ncc(Cl)c(-c3ccc(Cl)s3)n2)cc1)N1CCC(N2CCCC2)CC1 | binding | competition with immobilised ligand | 1 µM | 56 |
| CCN1CCN(Cc2ccc(C(=O)Nc3ccc(C)c(Oc4ccc5c(c4)CC(=O)N5)c3)cc2C(F)(F)F)CC1 | binding | competition with immobilised ligand | 1 µM | 100 |
| N[C@@H]1CCN(c2nccc(-c3cnn4ncccc34)n2)C1 | binding | – | 1 µM | 100 |
| Cn1nc(C(=O)NCc2ccc(C(=O)O)cc2)cc1-c1ccc2[nH]ccc2c1 | cell-free assay | competition with immobilised ligand | 0.1 µM | 100 |
